Structures are written as SMILES.

The results in this text go back to ChEMBL document CHEMBL3352678, “Synthesis and acetylcholinesterase inhibitory activity of Mannich base derivatives flavokawain B” (Bioorg Med Chem Lett, 2014).

For series [1], the target named is T1, Acetylcholinesterase (Rattus norvegicus, UniProt P37136).
T1 sequence (P37136 whole entry): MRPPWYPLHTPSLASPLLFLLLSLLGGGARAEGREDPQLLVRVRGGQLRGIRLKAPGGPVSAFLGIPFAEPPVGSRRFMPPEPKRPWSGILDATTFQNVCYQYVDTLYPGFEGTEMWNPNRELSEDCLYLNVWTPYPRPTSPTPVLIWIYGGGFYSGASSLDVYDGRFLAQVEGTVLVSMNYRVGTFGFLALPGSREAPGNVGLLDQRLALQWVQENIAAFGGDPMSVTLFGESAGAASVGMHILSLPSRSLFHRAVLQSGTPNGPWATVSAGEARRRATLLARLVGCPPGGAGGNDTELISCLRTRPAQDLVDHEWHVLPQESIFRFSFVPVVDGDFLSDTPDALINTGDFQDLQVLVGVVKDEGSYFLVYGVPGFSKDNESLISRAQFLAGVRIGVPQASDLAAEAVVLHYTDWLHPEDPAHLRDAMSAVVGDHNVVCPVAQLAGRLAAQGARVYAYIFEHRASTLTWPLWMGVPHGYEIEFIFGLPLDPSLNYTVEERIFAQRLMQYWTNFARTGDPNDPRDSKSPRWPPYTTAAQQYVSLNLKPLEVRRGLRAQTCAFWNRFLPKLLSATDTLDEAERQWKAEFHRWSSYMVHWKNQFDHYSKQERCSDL
The experiment in a line: Inhibition of Sprague-Dawley rat brain AChE using acetylthiocholin iodide as substrate preincubated for 25 mins by Ellman's/UV-vis spectroscopy analysis. In short, it runs like this: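 Modified Ellman's method. Inhibition ratio was calculated from absorbance of the AChE-catalysed reaction product. IC50 was taken as the concentration causing 50% loss of enzyme activity.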

Series [2] is described as follows: Octanol-buffer partition coefficient, log p of the compound at pH 7.4 for 24 hrs by shake flask method. The class given is physicochemical. In short, it runs like this:
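Partitioning between n-octanol and buffer at pH 7.4 by the classical shake-flask method. Compound in each phase quantified by reverse-phase HPLC. log P calculated from the phase distribution.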

Series [3] has as its target T1, Acetylcholinesterase. The experiment in a line: Inhibition of Sprague-Dawley rat brain AChE using acetylthiocholin iodide as substrate by Michaelis-Menten equation. In short, it runs like this: (§1)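 Kinetic analysis: Km and vmax were determined at several inhibitor concentrations. Ki for the free enzyme came from a linear replot of slope against inhibitor concentration. Ki′ for the enzyme–substrate complex came from a linear replot of intercept against inhibitor concentration.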

Series [4] concerns the target T1, Acetylcholinesterase. As to the kind of experiment: Inhibition of Sprague-Dawley rat brain AChE by Michaelis-Menten equation. In short, it runs like this:
as §1

In turn, `CCN(CC)Cc1c(OC)cc(OC)c(C(=O)/C=C/c2ccccc2)c1O` displayed an IC50 in series [1] of 15.1 µM. In addition, the logD at 24 h in series [2] was determined as 1.69.
In turn, `COc1cc(OC)c(C(=O)/C=C/c2ccccc2)c(O)c1CN1CCN(C)CC1` registered an IC50 in series [1] of 12.4 µM. In series [2], this molecule gave a logD at 24 h of 1.58.
The like results for `COc1cc(OC)c(C(=O)/C=C/c2ccccc2)c(O)c1CN1CCOCC1` were, in that order, 265 µM and 1.63.
In turn, `COc1cc(OC)c(C(=O)/C=C/c2ccccc2)c(O)c1CN1CCCCC1` came in with an IC50 in series [1] of 4.15 µM. For the same molecule, the Ki in series [3] amounted to 4.58 µM; in series [4] it was 2.75 µM. This molecule registered a logD at 24 h in series [2] of 1.75.
The molecule `COc1cc(OC)c(C(=O)/C=C/c2ccccc2)c(O)c1CN1CCCC1` displayed an IC50 in series [1] of 16.1 µM. The molecule further showed a logD at 24 h in series [2] of 1.74.
The corresponding values for `COc1cc(OC)c(C(=O)/C=C/c2ccccc2)c(O)c1CN(C)C` are 18.8 µM and 1.61.
The like results for `CCCN(CCC)Cc1c(OC)cc(OC)c(C(=O)/C=C/c2ccccc2)c1O` were, in that order, 54.8 µM and 1.77.

As a reminder, the IC50 is the concentration that gives 50% inhibition. Read a low IC50 as inhibition by little substance. As a reminder, the logD is lipophilicity at a set pH, counting ionised and neutral species. For orientation: Ki means a measure of affinity in units of concentration, obtained from inhibition or displacement. A low value points to tighter binding.
